Results as given in ChEMBL document CHEMBL4043255, “Design, synthesis and biological evaluation of novel histone deacetylase inhibitors incorporating 4-aminoquinazolinyl systems as capping groups” (Bioorg Med Chem Lett, 2017).

Experiments:
PC-3 = experiment: Anti-proliferative activity against human PC3 cells after 48 hrs by MTT assay; format: functional, cell-based; conditions: PC-3, 48 h
in vivo [1] = conditions: Sprague-Dawley, rat, iv, 2 mg/kg
in vivo [2] = conditions: Sprague-Dawley, rat, po, 20 mg/kg
[3] = Inhibition of HDAC in human HeLa nuclear extract using Fluor de Lys as substrate after 15 mins by fluorescence assay
Histone deacetylase 1 = Histone deacetylase 1 (Homo sapiens, UniProt Q13547); experiment: Inhibition of HDAC1 (unknown origin)
[4] = biological target: T1, Protein deacetylase HDAC6 (Homo sapiens, UniProt Q9UBN7); experiment: Inhibition of HDAC6 (unknown origin)
T1 sequence (Q9UBN7 whole entry): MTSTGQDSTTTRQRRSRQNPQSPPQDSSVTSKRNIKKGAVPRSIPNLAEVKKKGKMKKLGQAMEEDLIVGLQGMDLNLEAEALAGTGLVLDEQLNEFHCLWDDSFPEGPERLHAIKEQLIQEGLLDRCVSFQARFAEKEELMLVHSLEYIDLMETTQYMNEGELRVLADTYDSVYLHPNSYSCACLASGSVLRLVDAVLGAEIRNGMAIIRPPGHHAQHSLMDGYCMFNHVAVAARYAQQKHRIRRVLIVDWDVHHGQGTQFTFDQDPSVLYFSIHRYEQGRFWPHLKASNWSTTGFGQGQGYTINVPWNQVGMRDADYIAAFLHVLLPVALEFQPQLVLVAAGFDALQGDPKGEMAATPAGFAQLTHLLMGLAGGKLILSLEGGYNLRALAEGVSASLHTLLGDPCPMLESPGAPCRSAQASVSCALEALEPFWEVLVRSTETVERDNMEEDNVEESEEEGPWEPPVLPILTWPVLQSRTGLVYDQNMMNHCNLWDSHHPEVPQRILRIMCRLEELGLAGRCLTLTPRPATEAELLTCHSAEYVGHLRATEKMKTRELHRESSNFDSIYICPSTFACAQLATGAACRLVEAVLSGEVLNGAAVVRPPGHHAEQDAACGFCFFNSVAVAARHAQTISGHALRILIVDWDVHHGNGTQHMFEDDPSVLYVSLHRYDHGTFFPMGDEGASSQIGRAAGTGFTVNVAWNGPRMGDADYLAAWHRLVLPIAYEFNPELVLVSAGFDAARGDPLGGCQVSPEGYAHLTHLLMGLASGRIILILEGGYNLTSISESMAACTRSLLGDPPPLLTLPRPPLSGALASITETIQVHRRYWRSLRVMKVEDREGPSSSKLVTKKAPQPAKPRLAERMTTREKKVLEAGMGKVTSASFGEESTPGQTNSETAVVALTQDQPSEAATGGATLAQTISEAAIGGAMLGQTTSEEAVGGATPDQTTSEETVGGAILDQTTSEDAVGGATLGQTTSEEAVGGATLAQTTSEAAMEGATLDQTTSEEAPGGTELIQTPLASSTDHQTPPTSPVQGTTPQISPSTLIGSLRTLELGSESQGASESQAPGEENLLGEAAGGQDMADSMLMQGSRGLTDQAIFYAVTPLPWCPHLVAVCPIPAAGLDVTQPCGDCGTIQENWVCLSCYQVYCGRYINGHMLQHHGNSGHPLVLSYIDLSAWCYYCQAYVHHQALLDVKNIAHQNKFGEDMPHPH

Histone deacetylase 8 = biological target: T2, Histone deacetylase 8 (Homo sapiens, UniProt Q9BY41); experiment: Inhibition of HDAC8 (unknown origin)
T2 sequence (Q9BY41 whole entry): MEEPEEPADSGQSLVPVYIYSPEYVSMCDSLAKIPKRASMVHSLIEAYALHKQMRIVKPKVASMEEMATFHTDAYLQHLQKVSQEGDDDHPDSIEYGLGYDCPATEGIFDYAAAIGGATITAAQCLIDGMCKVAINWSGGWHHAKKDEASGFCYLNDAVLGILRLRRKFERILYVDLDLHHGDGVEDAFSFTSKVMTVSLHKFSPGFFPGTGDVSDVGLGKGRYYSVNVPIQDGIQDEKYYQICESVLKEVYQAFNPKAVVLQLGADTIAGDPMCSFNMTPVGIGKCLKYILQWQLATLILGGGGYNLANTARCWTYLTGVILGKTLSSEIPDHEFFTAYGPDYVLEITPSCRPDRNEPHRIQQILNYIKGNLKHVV

MDA-MB-231 = experiment: Anti-proliferative activity against human MDA-MB-231 cells after 48 hrs by MTT assay; format: functional, cell-based; conditions: MDA-MB-231, 48 h
HCT-116 = experiment: Anti-proliferative activity against human HCT116 cells after 48 hrs by MTT assay; format: functional, cell-based; conditions: HCT-116, 48 h
K562 = experiment: Anti-proliferative activity against human K562 cells after 48 hrs by MTT assay; format: functional, cell-based; conditions: K562, 48 h
A549 [5] = experiment: Anti-proliferative activity against human A549 cells after 48 hrs by MTT assay; format: functional, cell-based; conditions: A549, 48 h
MRC5 = experiment: Anti-proliferative activity against human MRC5 cells after 48 hrs by MTT assay; format: ADME, cell-based; conditions: MRC5, 48 h
[6] = biological target: Voltage-gated inwardly rectifying potassium channel KCNH2 (Homo sapiens, UniProt Q12809); experiment: Inhibition of recombinant human ERG expressed in HEK293 cells at -80 mV holding potential measured for 9 mins by Qpatch clamp method; format: cell-based
A549 [7] = experiment: Antitumor activity against human A549 cells xenografted in mouse assessed as tumor growth inhibition at 40 mg/kg, ip administered once every other day for 21 days relative to control; format: functional; conditions: 504 h, read-out: TGI
In short: (§1)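 Mice bearing non-small cell lung cancer A549 xenografts were given the compound ip at 20 or 40 mg/kg once every other day for a 21-day efficacy study.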

A549 [8] = experiment: Antitumor activity against human A549 cells xenografted in mouse assessed as tumor growth inhibition at 20 mg/kg, ip administered once every other day for 21 days relative to control; format: functional; conditions: 504 h, read-out: TGI; in short: as §1
[9] = Terminal half life in Sprague-Dawley rat at 2 mg/kg, iv by HPLC method; format: ADME, organism-based; conditions: in vivo, read-out: beta t1/2 (converted)
In short: (§2)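 Female Sprague-Dawley rats were dosed with the compound at 2 mg/kg iv (for clearance and terminal half-life) or 20 mg/kg orally (for Cmax, Tmax and oral bioavailability). Blood was collected at various time points up to 24 h, and plasma was analyzed by HPLC coupled to triple quadrupole mass spectrometry.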

[10] = Clearance in Sprague-Dawley rat at 2 mg/kg, iv by HPLC method; format: ADME, organism-based; conditions: in vivo; in short: as §2
[11] = Tmax in Sprague-Dawley rat at 20 mg/kg, po by HPLC method; format: ADME, organism-based; conditions: in vivo; in short: as §2
[12] = Cmax in Sprague-Dawley rat at 20 mg/kg, po by HPLC method; format: ADME, organism-based; design: dose 20 mg/kg, route oral; conditions: in vivo; in short: as §2
[13] = Oral bioavailability in Sprague-Dawley rat at 20 mg/kg by HPLC method; format: ADME, organism-based; conditions: in vivo; in short: as §2
Mus musculus = experiment: Toxicity in mouse xenografted with human A549 cells at 20 to 40 mg/kg, ip administered once every other day for 21 days; format: organism-based; conditions: in vivo, 504 h; in short: as §1

Chain of Histone deacetylase 1 (Q13547 whole entry): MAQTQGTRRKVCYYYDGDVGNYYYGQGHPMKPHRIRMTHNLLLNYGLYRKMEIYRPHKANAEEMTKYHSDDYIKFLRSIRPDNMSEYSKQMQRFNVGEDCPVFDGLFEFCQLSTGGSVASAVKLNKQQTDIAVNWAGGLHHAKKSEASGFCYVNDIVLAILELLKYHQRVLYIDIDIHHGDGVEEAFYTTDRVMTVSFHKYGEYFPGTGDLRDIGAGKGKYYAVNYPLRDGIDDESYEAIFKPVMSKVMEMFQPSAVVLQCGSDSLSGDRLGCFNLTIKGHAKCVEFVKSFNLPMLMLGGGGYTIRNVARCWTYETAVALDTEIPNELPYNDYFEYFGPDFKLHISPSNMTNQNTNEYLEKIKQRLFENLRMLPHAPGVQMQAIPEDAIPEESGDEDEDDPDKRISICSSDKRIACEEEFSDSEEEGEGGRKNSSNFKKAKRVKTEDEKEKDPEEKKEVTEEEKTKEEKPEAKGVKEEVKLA
Chain of Voltage-gated inwardly rectifying potassium channel KCNH2 (Q12809 whole entry): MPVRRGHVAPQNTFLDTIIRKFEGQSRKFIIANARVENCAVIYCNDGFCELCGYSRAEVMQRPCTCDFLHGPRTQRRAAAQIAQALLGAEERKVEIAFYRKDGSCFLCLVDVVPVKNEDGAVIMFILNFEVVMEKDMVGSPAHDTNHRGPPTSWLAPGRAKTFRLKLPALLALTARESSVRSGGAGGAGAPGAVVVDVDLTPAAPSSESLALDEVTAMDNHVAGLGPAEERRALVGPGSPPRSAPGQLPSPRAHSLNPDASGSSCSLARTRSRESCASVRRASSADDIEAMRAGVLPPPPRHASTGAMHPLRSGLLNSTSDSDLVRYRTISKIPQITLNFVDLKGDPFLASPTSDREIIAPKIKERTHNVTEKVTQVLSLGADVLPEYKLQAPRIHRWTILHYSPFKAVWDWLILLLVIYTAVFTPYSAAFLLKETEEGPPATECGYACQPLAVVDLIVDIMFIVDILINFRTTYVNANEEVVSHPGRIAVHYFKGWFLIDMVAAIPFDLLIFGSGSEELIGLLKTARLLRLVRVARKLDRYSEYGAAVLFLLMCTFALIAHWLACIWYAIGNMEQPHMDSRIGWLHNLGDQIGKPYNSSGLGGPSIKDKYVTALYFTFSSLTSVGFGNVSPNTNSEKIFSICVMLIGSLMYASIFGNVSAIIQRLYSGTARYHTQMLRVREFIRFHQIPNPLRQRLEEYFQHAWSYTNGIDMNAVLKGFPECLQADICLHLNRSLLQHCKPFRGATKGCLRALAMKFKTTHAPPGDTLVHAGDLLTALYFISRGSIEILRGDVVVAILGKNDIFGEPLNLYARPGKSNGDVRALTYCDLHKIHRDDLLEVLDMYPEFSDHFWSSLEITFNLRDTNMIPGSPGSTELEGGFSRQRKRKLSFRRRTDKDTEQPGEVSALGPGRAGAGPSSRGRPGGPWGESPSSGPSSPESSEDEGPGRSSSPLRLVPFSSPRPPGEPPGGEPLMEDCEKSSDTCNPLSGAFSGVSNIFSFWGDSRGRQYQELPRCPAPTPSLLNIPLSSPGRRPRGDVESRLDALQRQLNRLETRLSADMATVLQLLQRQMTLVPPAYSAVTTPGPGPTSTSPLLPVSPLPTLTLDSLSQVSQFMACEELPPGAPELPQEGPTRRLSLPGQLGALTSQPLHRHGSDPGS

Q: Which IC50 (PC-3) does the source give for `O=C(CCCCCCC(=O)Nc1ccccc1)NO` [VORINOSTAT] here?
A: Its IC50 is 2920 nM.

Q: And the half-life (in vivo [1])?
A: Its half-life is 12 min.

Q: What about the bioavailability (in vivo [2]) of the same compound?
A: Its bioavailability is 11%.

Q: For `O=C(CCCCCNc1ncnc2ccccc12)NO`, which IC50 [3] is on record?
A: Its IC50 is 41.2 nM.

Q: Which IC50 [3] does the source give for `COCCOc1cc2ncnc(NCCCCCCC(=O)NO)c2cc1OCCOC` here?
A: Its IC50 is 152 nM.

Q: With `O=C(CCCCCCNc1ncnc2ccccc12)NO` as the compound, how does the IC50 [3] read?
A: Its IC50 is 33.8 nM.

Q: Which IC50 [3] does the source give for `Cc1ccc2ncnc(NCCCCCCC(=O)NO)c2c1` here?
A: Its IC50 is 20.2 nM.

Q: Which IC50 [3] does the source give for `O=C(CCCCCCNc1ncnc2cc(Cl)ccc12)NO` here?
A: Its IC50 is 24.2 nM.

Q: With `COc1cc2ncnc(NCCCCCC(=O)NO)c2cc1OC` as the compound, how does the IC50 [3] read?
A: The IC50 was 10.5 nM.

Q: For `COc1cc2ncnc(NCCCCCCC(=O)NO)c2cc1OC`, which IC50 [3] is on record?
A: Its IC50 is 13.1 nM.

Q: With `O=C(CCCCCCNc1ncnc2ccc(F)cc12)NO` as the compound, how does the IC50 [3] read?
A: The IC50 was 8.17 nM.

Q: What about the IC50 (Histone deacetylase 1) of the same compound?
A: Its IC50 is 13 nM.

Q: What about the IC50 [4] of the same compound?
A: The IC50 was 8 nM.

Q: And the IC50 (Histone deacetylase 8)?
A: The IC50 was 1460 nM.

Q: And the IC50 (MDA-MB-231)?
A: Its IC50 is 490 nM.

Q: And the IC50 (PC-3)?
A: The IC50 was 1020 nM.

Q: And the IC50 (HCT-116)?
A: Its IC50 is 3450 nM.

Q: What about the IC50 (K562) of the same compound?
A: The IC50 was 860 nM.

Q: And the IC50 (A549 [5])?
A: Its IC50 is 147 nM.

Q: And the IC50 (MRC5)?
A: Its IC50 is 76500 nM.

Q: And the IC50 [6]?
A: Its IC50 is greater than 30000 nM.

Q: What does the source list for `O=C(CCCCCCNc1ncnc2ccc(Cl)cc12)NO`?
A: IC50 [3]: 3.08 nM; inhibition in vivo at 40 mg/kg (A549 [7]): 76.4%; inhibition in vivo at 20 mg/kg (A549 [8]): 53.1%; IC50 (Histone deacetylase 1): 11 nM; IC50 [4]: 7 nM; IC50 (Histone deacetylase 8): 1970 nM; IC50 (MDA-MB-231): 170 nM; IC50 (PC-3): 760 nM; IC50 (HCT-116): 2110 nM; IC50 (K562): 1210 nM; IC50 (A549 [5]): 80 nM; IC50 (MRC5): 54900 nM; IC50 [6]: > 30000 nM; half-life [9]: 172 min; clearance [10]: 53 mL/min/kg; Tmax [11]: 15 min; Cmax [12]: 146 ng/mL; bioavailability [13]: 16.8%; Activity (Mus musculus): Non-Toxic

Q: Which IC50 [3] does the source give for `Cc1cccc2c(NCCCCCCC(=O)NO)ncnc12` here?
A: The IC50 was 55.2 nM.

Q: For `Nc1ccc2ncnc(NCCCCCCC(=O)NO)c2c1`, which IC50 [3] is on record?
A: Its IC50 is 12.1 nM.

Q: With `O=C(CCCCCCNc1ncnc2cc(F)ccc12)NO` as the compound, how does the IC50 [3] read?
A: The IC50 was 20.7 nM.

Q: Which IC50 [3] does the source give for `O=C(CCCCCCNc1ncnc2ccc([N+](=O)[O-])cc12)NO` here?
A: The IC50 was 22.9 nM.

Q: For `O=C(CCCCCCNC(=O)c1ccccc1)NO`, which IC50 [3] is on record?
A: Its IC50 is greater than 2000 nM.
